Source: PubChem (The Scripps Research Institute Molecular Screening Center)
PME-1 inh – PME-1 (human) inhibition | Q9Y570 | recombinant PME-1, FP-Rh probe fluorescence polarization | inhibition, % at 5.9 µM | 320,000 tested, 0.53% active | AID 2130;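 active = inhibition above the campaign mean of all compounds plus 3 SD, cut at about 26% in these data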;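 also: competitive labeling of PME-1 active site by serine hydrolase directed probe; 0% = PME-1 with DMSO and 100% = wells lacking PME-1 enzyme; inhibitors block probe labeling so polarization falls and inhibition rises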
SIAE primary – inhibitors of human sialic acid acetylesterase SIAE; SIAE FP-Rh probe binding, fluorescence polarization; inhibition, % at 9.66 µM; 370,000 tested, 0.69% active; AID 1053197;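 active = inhibition above a cutoff: mean of compounds within the control limits plus 3 SD of those, cut at about 17% in these data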;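 also: 0% = plate median of compound wells and 100% = probe without SIAE protein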
Fam108B counter – Fam108B inhibition, counter-screen for RBBP9 inhibitors; recombinant Fam108B, FP-Rh probe fluorescence polarization; inhibition, % at 9.51 µM; 300,000 tested, 0.33% active; AID 1947;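 active = inhibition above the screen mean inhibition plus 3 SD, computed separately per campaign, cut at about 18% in these data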;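 also: inhibitors lower polarization as less probe binds the enzyme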
TCR CD3 inh – human TCR-CD3 binding inhibition | 360,000 tested, 0.37% active | inhibition, % at 9.4 µM | TAMRA-labeled TCR probe fluorescence, biochemical | AID 651800; in the data active = inhibition above about 19%;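 also: recombinant mutant TCR 2C K166C tagged with TAMRA read by polarization; 0% = receptor in buffer alone and 100% = receptor with positive control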
mABHD4 FP – inhibits mouse alpha/beta hydrolase domain 4 | purified mABHD4, FP-Rh probe fluorescence polarization | 370,000 tested, 0.54% active | inhibition, % at 8.92 µM | Q8VD66;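 active = inhibition exceeding the mean over every tested compound plus 3 SD, cut at about 30% in these data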;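 also: 0% = plate median of compound wells and 100% = S159A mutant with DMSO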
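System: mouse ABHD4 enzyme, wild type / Medium: HEPES pH 7.0, NaCl, Pluronic buffer / Reagent: FP-Rh activity-based fluorescent probe / Control set: S159A mutant high control, sample median low control / Detection: fluorescence polarization with parallel and perpendicular emission, 525/598 nm / Schedule: 45 min + 60 min at 25 °C / Compound dosing: 8.92 µM, single dose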
HTRA1 inhibitor – HTRA1 (human) protease inhibition. Q92743. recombinant HTRA1, FP-rhodamine activity-based probe, fluorescence polarization. inhibition, % at 5.96 µM. 340,000 tested, 0.5% active. AID 504803; in the data active = inhibition above about 36%;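 also: 0% = enzyme with DMSO and 100% = wells lacking enzyme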
Target sequence (Q92743 whole entry, looked up): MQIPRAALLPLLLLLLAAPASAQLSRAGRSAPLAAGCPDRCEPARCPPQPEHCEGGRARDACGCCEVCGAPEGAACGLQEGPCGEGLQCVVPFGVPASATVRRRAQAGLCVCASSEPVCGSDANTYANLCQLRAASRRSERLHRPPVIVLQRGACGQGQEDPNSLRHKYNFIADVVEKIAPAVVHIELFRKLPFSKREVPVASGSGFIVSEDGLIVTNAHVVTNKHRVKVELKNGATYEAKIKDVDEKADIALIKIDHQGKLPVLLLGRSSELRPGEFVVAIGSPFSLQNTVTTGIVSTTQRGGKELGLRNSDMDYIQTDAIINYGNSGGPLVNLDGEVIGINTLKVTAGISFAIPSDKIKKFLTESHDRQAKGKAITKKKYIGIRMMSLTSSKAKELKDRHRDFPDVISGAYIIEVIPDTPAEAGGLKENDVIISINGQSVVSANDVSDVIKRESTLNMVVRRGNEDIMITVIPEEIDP
HTRA1 conf – confirmation of human HTRA1 inhibitors | shares compounds with HTRA1 inhibitor | recombinant HTRA1, FP-rhodamine activity-based probe, fluorescence polarization | inhibition, % at 5.96 µM | 1,600 tested, 66% active;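 active = mean inhibition over three repeats above a set limit taken from the earlier primary screen, cut at about 37% in these data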;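 also: 0% = HTRA1 with DMSO and 100% = wells lacking HTRA1; inhibitors block probe binding so polarization drops and inhibition rises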
The depositor's hits bear a star; · = not tested or not shown. An excerpt weighted towards active compounds, which were near 1.8% of everything screened.

SMILES | PME-1 inh | SIAE primary | Fam108B counter | TCR CD3 inh | mABHD4 FP | HTRA1 inhibitor | HTRA1 conf
O=C(Oc1ccc(Cl)c2cccnc12)c1cccnc1 | 11 | 8 | 6 | 0 | 2 | 71* | 82*
O=C(Oc1c(Cl)cc(Cl)c2cccnc12)c1ccco1 | -3 | 7 | -1 | 3 | 16 | 59* | 54*
CCCCNC(=O)C[C@H]1C[C@@]2(C(=O)OC)C(=C[C@H](C3CCCC3)O[C@@H]2C)N(CCc2ccc(OC)c(OC)c2)C1=O | · | -2 | · | · | -5 | · | ·
Fc1ccc(NC(=S)NNc2ncc(C(F)(F)F)cc2Cl)c(F)c1 | 0 | 5 | 1 | 11 | 7 | 46* | 69*
Cc1cc(OCC(C)CN2CCC(C(O)(c3ccccc3)c3ccccc3)CC2)ccc1Br (configuration not stated) | · | -4 | · | · | 18 | · | ·
CC(=O)N1CCN(c2ccc(NCc3ccc(-c4ccc(Br)cc4)o3)cc2)CC1 | · | 8 | · | 2 | 29 | 44* | 19
CCOC(=O)c1c(C)n(C)c2cc([N+](=O)[O-])c(O)c([N+](=O)[O-])c12 | 0 | 1 | -4 | -4 | 9 | -1 | ·
Cc1ccc2c(Cl)cc(Cl)c(O)c2n1 | · | 11 | · | -4 | 5 | 40* | 47*
COC(=O)C1=NN(C(=O)c2cccc(Br)c2)C(O)(c2ccc(Cl)cc2)C1 (configuration not stated) | 9 | 3 | 2 | 4 | 9 | 66* | 65*
COc1cc2c(cc1OC)C(=O)C(Br)CC2 (configuration not stated) | · | · | · | · | · | 42* | 6
Cc1ccccc1N=Cc1cccc(O)c1O | 4 | · | 4 | · | · | 49* | 32
CCOC(=O)Cn1cc(CN2CCS(=O)(=O)N(Cc3ccc(Cl)cc3)C(C(=O)OC)C2)nn1 (configuration not stated) | · | 1 | · | · | 2 | · | ·
Cc1cc(C)nc(Nc2ccc(N3CCCC3)cc2)n1 | -9 | 1 | -1 | 5 | 18 | 40* | 40*
C/C(=N\NC(=O)CSc1nc2ccccc2o1)c1cccc(O)c1 | 4 | 4 | -1 | 8 | 8 | 51* | -1
CCCCNc1c([N+](=O)[O-])cc(C(=O)O)cc1[N+](=O)[O-] | 0 | 3 | 0 | -4 | 0 | -3 | ·
COC(CNC(=O)[C@H](Cc1c[nH]c2ccccc12)NC1(C(=O)NC(c2ccccc2)c2ccccc2)CCCCC1)OC | · | 14 | · | · | 6 | · | ·
CCC(C)Nc1ccc(NC(C)CC)cc1 (configuration not stated) | 7 | · | · | · | · | 67* | 75*
CC1S/C(=N/N=C/c2cccc([N+](=O)[O-])c2)NC1=O (configuration not stated) | -5 | 0 | -5 | 8 | -6 | 4 | ·
Cc1cccc2sc(NNC(=O)c3cc(-c4cccs4)nc4ccccc34)nc12 | 1 | -4 | -7 | -11 | -1 | 44* | 42*
CCOc1ccc(C(Nc2cccnc2)c2cc(Cl)c3cccnc3c2O)cc1 (configuration not stated) | 0 | 0 | 0 | 0 | 0 | 43* | 42*
CC(C)C1Nc2ccc(S(N)(=O)=O)cc2C2C=CCC21 (configuration not stated) | 4 | 9 | 5 | 0 | 12 | 13 | ·
CCc1ccc(N2CC(C(=O)N3CCN(S(=O)(=O)c4cccc(F)c4)CC3)CC2=O)cc1 (configuration not stated) | · | -3 | · | 2 | -1 | -3 | ·
CCC(=O)NC(C)c1cc(Cl)c2cccnc2c1O (configuration not stated) | -6 | 8 | · | 4 | -1 | 48* | 82*
CN(C)c1nc(-c2ccccn2)nnc1-c1ccccc1 | 1 | 2 | 5 | -3 | 2 | 52* | 57*
Cc1cc(C(=O)N/N=C/c2ccc([N+](=O)[O-])s2)c2ccccc2n1 | 8 | 15 | 4 | 3 | 16 | 47* | 29
SMILES | PME-1 inh | SIAE primary | Fam108B counter | TCR CD3 inh | mABHD4 FP | HTRA1 inhibitor | HTRA1 conf
N#C/C(=C\c1cccnc1)C(=O)Nc1ccccc1 | -5 | 2 | -4 | 4 | -4 | 0 | ·
CCOC(=O)C1=CCN(S(=O)(=O)c2ccc(Br)cc2)C1c1cccc(Br)c1 (configuration not stated) | · | 4 | · | -5 | -5 | · | ·
CCOC(=O)c1c(C)oc2c1c(C=NCc1ccccn1)c(O)c1ccccc12 | · | 18* | · | 1 | 34* | 43* | 60*
CN(C)c1ccc(NC(=O)Cn2cc3c(n2)CCCC3)cc1 | 0 | 3 | -1 | -9 | 5 | 44* | 59*
Cc1cc(C)c2sc(NNC(=O)c3ccc(S(=O)(=O)N4CCc5ccccc5C4)cc3)nc2c1 | 1 | -1 | 3 | -11 | 1 | 44* | 42*
CCOc1ccccc1NC(=O)C(OC(=O)c1ccccc1)c1ccccc1 (configuration not stated) | -4 | -3 | -7 | -2 | -9 | -24 | ·
Oc1c(Cl)cc(Cl)c2cccnc12 | · | 23* | · | -3 | 11 | 48* | 56*
N#Cc1cc(F)cc(OC[C@@H](O)CN2CCC(C(O)(c3ccccc3)c3ccccc3)CC2)c1 | · | -8 | · | · | -5 | · | ·
Oc1ccc(-c2nc3ccc4ccccc4c3c3c2CCC3)cc1O | -2 | -2 | -1 | -3 | 15 | 41* | 56*
COC(=O)[C@]12C[C@H](CC(=O)N3CCSCC3)C(=O)N(Cc3ccc4c(c3)OCO4)C1=C[C@H](C(C)C)O[C@@H]2C1CC1 | · | 0 | · | · | -1 | · | ·
CC(C1=CCCCC1)c1cnn(C)c1 (configuration not stated) | · | 1 | · | · | -2 | · | ·
Cc1ccc(-n2[nH]c(C)c(C=Nc3ccc4[nH]c(=O)[nH]c4c3)c2=O)cc1C | 18 | 5 | 13 | -1 | 1 | 6 | ·
Cc1ccc(NC(=S)NNc2ncc(C(F)(F)F)cc2Cl)cc1 | 12 | 1 | -5 | -2 | 8 | 38* | 36
Cc1cccc(-n2c(O)c(C=Nc3c(C)n(C)n(-c4ccccc4)c3=O)c3ccccc3c2=O)n1 | 0 | -1 | -1 | -9 | 3 | -6 | ·
O=C(Nc1cccc2c1CCCC2)c1cc(C2CCCCN2C(=O)OCCF)on1 (configuration not stated) | · | -6 | · | 4 | -3 | · | ·
C=CCOc1ccc(C2OC34CCCCC3C(C#N)(C#N)C2(C#N)C(=N)O4)cc1 (configuration not stated) | 10 | · | 9 | · | · | 38* | -3
COCCNc1nc(Oc2ccc(CC(=O)OC)cc2)c2sc(-c3ccccc3)cc2n1 | · | -11 | · | 10 | -1 | · | ·
O=C(CN1CCc2onc(-c3ccc(-n4cc(COc5ccc([N+](=O)[O-])cc5)nn4)cc3)c2C1=O)N1CCOCC1 | · | 0 | · | · | 4 | · | ·
FC(F)(F)c1cnc(NNC(=S)Nc2ccc(Cl)cc2)c(Cl)c1 | 7 | 8 | 2 | -2 | 14 | 49* | 54*
